Screens as filed in PubChem BioAssay.
Diaphorase act = compounds boosting diaphorase resazurin reduction – biochemical, uHTS, resorufin fluorescence, counter-screen for diaphorase-coupled primary assays, primary screen; Diaphorase/resazurin coupled assay, 16 min; active compounds read high; 1 = vehicle wells, 0 = NADH-free wells; activation factor at 20 µM; 190,000 tested, 0.005% active; AID 1229, 2008;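 active means diaphorase activity raised at least twofold by the compound at 20 µM; inactive means activation factor below 2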
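Material: purified diaphorase enzyme from Clostridium kluyveri; Also added: 0.114 mM NADH and 0.1 mM resazurin, final amounts; Doses: single compound dose of 20 µM, 1% DMSO final; Times: 16 min enzyme reaction, ambient temperature; Detection: resorufin fluorescence, excitation 544 nm, emission 590 nm; Measure: increased resorufin signal from activators or reducing compounds.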
G6PDH CS = L. mesenteroides G6PDH inhibitors, counter-screen for G6PDH-coupled screening assays, biochemical, Leuconostoc mesenteroides enzyme. Purified L. mesenteroides G6PDH, diaphorase/resazurin coupled fluorescence, 45 min. inhibition, % at 5 µM. 200,000 tested, 0.12% active; in the data active means inhibition above about 50%
Diaphorase inh = diaphorase inhibitors and chemical oxidizers, primary screen, counter-screen for diaphorase-coupled primary assays, biochemical, uHTS, resorufin fluorescence | diaphorase resazurin-to-resorufin fluorescence, NADH, 16 min; bacterial (C. kluyveri) enzyme, not human | inhibition, % at 20 µM | 190,000 tested, 0.69% active | AID 1217, 2008;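 active means primary screen inhibition at 20 µM above a set limit, cut at about 50% in these data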;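 further: plate controls were DMSO with full reaction for no effect and wells lacking NADH for full effect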
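Test system: bacterial diaphorase enzyme (C. kluyveri); Quantity: 0.14 U/mL diaphorase, enzyme working solution; Times: reaction incubation of 16 min at room temperature; Measured by: fluorescence of resorufin formed from resazurin, Ex 544/Em 590 nm; Benchmarks: positive control minus NADH, DMSO neutral control.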
HKDC1 inh = HKDC1 hexokinase inhibitors, primary screen, biochemical, fluorescence, uHTS; recombinant HKDC1, G6PDH/diaphorase resazurin coupled fluorescence; inhibition, % at 20 µM; 340,000 tested, 0.16% active;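 active means inhibition above about 35% when tested at 20 µM, limit read from the data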;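 further: plate controls were DMSO wells with enzyme for no effect and DMSO wells lacking enzyme for full effect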
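Assay system: in-house recombinant HK5 (HKDC1) enzyme. Input: HKDC1 at 5 µg/mL. Medium: Tris pH 8.0 buffer with MgCl2, Tween-20, BSA, BME. Dosing: single 20 µM dose. Schedule: 90 min reaction incubation at room temperature, dark. Signal: resazurin-to-resorufin fluorescence via G6PDH and diaphorase coupling, 525/613 nm. Controls: DMSO-enzyme wells negative, buffer-substituted wells positive.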
PfGluPho inh = PfG6PD enzyme inhibitors, primary screen, biochemical, fluorescence intensity, uHTS | glucose-6-phosphate dehydrogenase-6-phosphogluconolactonase (Plasmodium falciparum 3D7) | PfGluPho enzyme, NADPH resazurin-diaphorase fluorescence | inhibition, % at 20 µM | 350,000 tested, 0.78% active | AID 504690, 2011;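 active means inhibition reaching at least a set limit at 20 µM in the primary screen, cut at about 59% in these data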;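 further: 0% = DMSO wells with substrate and 100% = DMSO wells lacking glucose-6-phosphate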
PfG6PD confirm = PfG6PD inhibitors, hit retest, confirmation, biochemical, fluorescence intensity, single concentration; recombinant PfGluPho, NADPH-diaphorase-resazurin fluorescence; inhibition, % at 20 µM; shares compounds with PfGluPho inh; 2,400 tested, 34% active;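 active means inhibition of at least 50% at 20 µM in any single replicate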;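 further: 0% = DMSO with substrate and 100% = DMSO lacking glucose-6-phosphate substrate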
Diaphorase 10uM = diaphorase inhibitors and chemical oxidizers, confirmation, counter-screen for P. falciparum G6PD inhibitor project, biochemical, fluorescence intensity, 10 µM NADPH; shares compounds with PfGluPho inh; 820 tested, 39% active; inhibition, % at 20 µM; diaphorase-coupled resazurin reduction, NADPH 10 uM;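 active means average inhibition reaching 50% or more with the compound at 20 µM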;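 further: resorufin red fluorescence formed as diaphorase reduces resazurin using NADPH; 0% = DMSO with enzyme and 100% = DMSO without enzyme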
Diaph ctr 30uM = diaphorase inhibitors and chemical oxidizers, confirmation, counter-screen for P. falciparum G6PD inhibitor project, biochemical, fluorescence intensity, 30 µM NADPH. AID 504863, 2011. 820 tested, 29% active. Diaphorase/resazurin coupled assay, resorufin fluorescence. inhibition, % at 20 µM. shares compounds with PfGluPho inh;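 active means inhibition averaging 50% or more, tested at 20 µM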;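 further: 0% = DMSO with enzyme and 100% = DMSO wells lacking diaphorase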
The depositor's hits bear a star; / = no result given; ! = a repeat was not active. In the library only some 1.2% were active in any assay of this set; here they are far more common.

SMILES	Diaphorase act	G6PDH CS	Diaphorase inh	HKDC1 inh	PfGluPho inh	PfG6PD confirm	Diaphorase 10uM	Diaph ctr 30uM
CC1(OC(=O)C2CCCC2)C(=O)C=C2C=C(c3ccsc3)N(C3CC3)C=C2C1=O (configuration not stated)	/	/	/	21.4	80.0*	28.4	/	/
CCc1nnc(NC(=O)c2cccc(OC)c2)s1	0.9	3.7	9.3	-2.6	61.7*	42.4	/	/
C[C@@H]1CN([C@H](C)CO)C(=O)CCCn2nncc2CO[C@H]1CN(C)Cc1cccc(C(=O)O)c1	/	/	/	/	4.0	/	/	/
O=[N+]([O-])c1ccc(SCCc2ccncc2)cc1	/	/	/	7.2	68.3*!	13.2	/	/
N=C1/C(=C/c2cccn2CCOc2ccccc2)C(=O)N=C2SC=C(c3ccccc3)N12	1	-16.2	0.0	-4.2	64.7*	8.6	/	/
CN(C)c1ccc(C=c2c3cc([N+](=O)[O-])ccc3n3c2cc(-c2ccccc2)[n+]3C)cc1	/	/	/	20.3	120.0*	92.7*	24.2	24.2
Cc1ccc(CN(C(=O)c2ccc(Cl)c([N+](=O)[O-])c2)C2CCS(=O)(=O)C2)o1 (configuration not stated)	/	/	/	-0.5	10.9	/	/	/
CCN(CC)CCn1c(=S)[nH]c2cc(C(=O)NCCc3ccc(OC)c(OC)c3)ccc2c1=O	/	/	/	/	-9.7	/	/	/
O=C(CSc1nc2ccc(Cl)cc2[nH]1)NC1CCCc2ccccc21 (configuration not stated)	0.9	-9.3	9.5	6.3	107.2*	55.2*	42.0	34.2
CCN(CC)S(=O)(=O)c1ccc(SCC(=O)c2c(N)n(C3CC3)c(=O)[nH]c2=O)nc1	/	/	/	/	39.1	/	/	/
COc1cc(-c2cc(OC)c3c(C)oc(C)c3c(=O)c2)ccc1O	0.8	11.5	20.4	2.7	31.0	/	/	/
Cc1cc(C)c(C#N)c(=N)o1	0.9	18.0	11.7	-15.4	66.5*	46.9	/	/
CC1=C/C(=N\OS(=O)(=O)c2ccccc2)C(C(C)C)=CC1=O	0	39.8	101.3*	18.3	98.5*	96.3*	76.4*	62.9*
CC(O)c1nc2cc([N+](=O)[O-])ccc2n1Cc1ccccc1 (configuration not stated)	/	/	/	3.7	-0.7	/	/	/
Cc1ccc(NC(=O)C(C)SCC(=O)Nc2ccc(F)cc2)cc1S(=O)(=O)N1CCOCC1 (configuration not stated)	/	/	/	10.1	9.8	/	/	/
N#Cc1c(N)[nH]c2ccc(Sc3ccccc3)cc12	/	/	/	1.7	17.2	/	/	/
CC1(C)C(=O)Nc2ccccc2N1C(=O)COC(=O)c1cccnc1	/	/	/	-5.1	-1.7	/	/	/
O=c1c2ccc(Cl)cc2nc(-c2ccc([N+](=O)[O-])cc2)n1O	1	4.3	-3.9	-5.7	5.8	/	/	/
CCC/C=C/c1ccc(CN2C(C(C)C)C(=O)N(Cc3cn(CCC4OCCO4)nn3)CCS2(=O)=O)cc1 (configuration not stated)	/	/	/	/	25.0	/	/	/
COc1cc(NCCCn2cnc3c(OCc4ccccc4)ncnc32)cc(OC)c1OC	/	/	/	4.0	80.2*	67.3*	-14.2	-22.8
c1ccc(CCc2nn3c(-c4ccncc4)nnc3s2)cc1	1	20.4	-3.9	-10.9	35.2	/	/	/
O=C(Nc1ccc(N2CCOCC2)cc1N1CCOCC1)c1ccc(Cl)cc1	/	/	/	-0.2	15.0	/	/	/
O=C(C[n+]1ccccc1)N/N=C/c1ccc(C(=O)O)cc1	/	/	/	-0.8	3.1	/	/	/
Cc1c(/C=C/C(=O)c2cccs2)cnn1C	0.8	-3.8	17.0	-0.4	12.7	/	/	/
